From ChEMBL document CHEMBL3808330, “Peroxide Natural Products from Plakortis zyggompha and the Sponge Association Plakortis halichondrioides-Xestospongia deweerdtae: Antifungal Activity against Cryptococcus gattii” (J Nat Prod, 2016) come the findings set out here.

In brackets after ≈: the same amount, converted by molar mass. Bounds are passed on as bounds.

Series [1] concerns Cryptococcus gattii species complex. Description: Antifungal activity against Cryptococcus gattii after 48 hrs by microbroth dilution method. Format: functional, Cryptococcus bacillisporus. In outline: (§1)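 Microbroth dilution per CLSI protocol in antibiotic medium 3; growth read as optical density at 590 nm in microplate wells; MIC90 reported. C. albicans ATCC 14503; C. krusei patient isolate from UC Davis clinical microbiology; C. gattii and C. grubii strains gifted from UC Davis.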

The test system of a further series is Candida albicans. The experiment in a line: Antifungal activity against Candida albicans ATCC 14503 after 48 hrs by microbroth dilution method. Format: functional. As to conditions: ATCC 14503, 48 h. A digest of the protocol:
as §1
(In general: Dilution methods test growth across graded concentrations, often in twofold steps.)

A further series deals with Pichia kudriavzevii. Description: Antifungal activity against fluconazole-resistant Candida krusei after 48 hrs by microbroth dilution method. It counts as functional. In outline: as §1
The next series relates to Cryptococcus neoformans. Description: Antifungal activity against Cryptococcus grubii after 48 hrs by microbroth dilution method. It counts as functional. In outline:
as §1

Series [2] can be described thus: Drug degradation in presence of 3-tert-butyl-4-hydroxy-5-methylphenyl sulfide at -20 degC after 48 hrs by 1H-NMR spectroscopic method. It counts as physicochemical.
Series [3] in a line: Drug degradation in presence of 3-tert-butyl-4-hydroxy-5-methylphenyl sulfide at -20 degC after 12 hrs by 1H-NMR spectroscopic method. Format: physicochemical.
The nature of series [4]: Stability assessed as drug degradation under ambient conditions by 1H-NMR spectroscopic method. It counts as physicochemical.

For `CCCCCC[C@]1(CC)C[C@H](CC)[C@H](CC(=O)OC)OO1`, the MIC90 (in series [1]; in the series with Candida albicans) was > 100 µM in each case.

Turning to `C[C@H](CCCCCCCCCc1ccccc1)C[C@]1(C)C[C@H](C)[C@H](CC(=O)O)OO1`, the MIC90 in series [1] is 2.4 µM (≈ 1 µg/mL); in the series with Candida albicans, 13 µM (≈ 5.44 µg/mL); in the series on Pichia kudriavzevii it was 2.7 µM (≈ 1.13 µg/mL); in the series with Cryptococcus neoformans, 3.4 µM (≈ 1.42 µg/mL).

Consider `CCCCC[C@]1(CC)C[C@H](CC)[C@H](CC(=O)O)OO1`, for which the MIC90 in series [1] is 36 µM (≈ 9.81 µg/mL); against Candida albicans it was 27 µM (≈ 7.35 µg/mL); against Pichia kudriavzevii, 10 µM (≈ 2.72 µg/mL); in the series with Cryptococcus neoformans it was 26 µM (≈ 7.08 µg/mL).

Consider `CCCCC[C@]1(CC)C[C@H](CC)[C@H](CC(=O)OC)OO1`, for which the MIC90 (in series [1]; with Candida albicans) was > 100 µM in each case.

On to `CC(=C\Cc1ccccc1)/C=C(\C)C[C@@H](C)C[C@@]1(C)C[C@@](C)(/C=C/C(=O)O)OO1`, for which the MIC90 (in series [1]; with Candida albicans) was > 100 µM each time. Further, the Stability result in series [2] is on record as “Unstable”; in series [3], “Stable”; in series [4] it was “Unstable”.

As for `CCCCC[C@]1(CC)C[C@H](CC)[C@@H]([C@H](O)C(=O)O)O1`, the MIC90 (in series [1]; against Candida albicans) was > 100 µM in each case.

Take `C/C(=C\C=C\Cc1ccccc1)C[C@@H](C)C[C@@]1(C)C[C@@](C)(/C=C/C(=O)O)OO1`: the MIC90 (in series [1]; in the series on Candida albicans) was > 100 µM throughout. The Stability entry is on record as “Unstable” in series [2], “Stable” in series [3] and “Unstable” in series [4].

For the molecule `CCCCCC[C@]1(CC)C[C@H](CC)[C@H](CC(=O)O)OO1`, the MIC90 was 9.6 µM (≈ 2.75 µg/mL) in series [1], 22 µM (≈ 6.3 µg/mL) in the series on Candida albicans, 4.3 µM (≈ 1.23 µg/mL) against Pichia kudriavzevii and 6 µM (≈ 1.72 µg/mL) in the series with Cryptococcus neoformans.

Consider `CC(=C\Cc1ccccc1)/C=C(\C)C[C@@H](C)C[C@@]1(C)C[C@@](C)(CC(=O)O)OO1`, for which the MIC90 (in series [1]; against Candida albicans) was > 100 µM in each case. The Stability result is reported as “Unstable” in series [2], “Stable” in series [3] and “Unstable” in series [4].

A word on the MIC90: it is an inhibitory concentration at the 90% level, which refers to growth in some studies and to a panel of isolates in others.
